# MrgX1 agonist – human MrgX1 receptor agonism, primary screen; Q96LB2; MrgX1-HEK293 cells, Fluo-4 calcium fluorescence, agonist mode; stronger effect = higher value; B-score at 10 µM; actives 0.44% (n = 310,000); AID 588627;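 active = calcium response B-score plate-corrected fluorescence ratio at least 3 library SD, with starting fluorescence B-score inside 5 SD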
# Target sequence (Q96LB2 whole entry, looked up): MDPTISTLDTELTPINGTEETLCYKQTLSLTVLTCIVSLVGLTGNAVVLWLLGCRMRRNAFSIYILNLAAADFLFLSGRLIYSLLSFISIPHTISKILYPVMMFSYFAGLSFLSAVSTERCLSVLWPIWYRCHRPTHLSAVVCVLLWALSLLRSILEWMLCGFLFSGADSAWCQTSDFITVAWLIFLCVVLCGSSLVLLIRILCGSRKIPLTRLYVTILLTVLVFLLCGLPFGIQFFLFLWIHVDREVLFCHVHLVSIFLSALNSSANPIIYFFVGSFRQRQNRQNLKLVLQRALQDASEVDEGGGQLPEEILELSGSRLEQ
#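 Test system: HEK293 cells stably expressing human MrgX1 receptor; amount: 15,000 cells per well; doses: compound delivered in addition one of three; times: overnight plating before 1 h dye loading; detection: Fluo-4 NW calcium-flux fluorescence, kinetic read; read-out basis: B-scored fluorescence response ratio; controls: positive and negative controls per plate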
# RGS4 pot – potentiators or activators of RGS4; HEK293 M3R/inducible RGS4, carbachol calcium flux Fluo4; stronger effect = lower value; B-score at 10 µM; actives 0.92% (n = 310,000);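 active = B-score of the integrated calcium signal more than 4 SD below the library mean, with starting fluorescence not abnormally high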;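 also: negative B-score means reduced calcium response which marks RGS4 activation or potentiation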
#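 Test system: HEK293 cells with stable M3R and inducible RGS4; also added: carbachol at ECmax as muscarinic agonist stimulus; schedule: dye loading 30 min 37 °C, buffer rest 30 min RT; technique: kinetic calcium fluorescence imaging with Fluo4-AM dye, 2 µM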
# MrgX1 antagonist – human MrgX1 receptor antagonism, primary screen. MRGX1-HEK293 calcium flux, Fluo-4, BAM8-22 antagonism; stronger effect = lower value. B-score at 10 µM. actives 1.3% (n = 310,000);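 active = calcium-response B-score plate-corrected more than 3 library SD below zero, starting fluorescence within 5 deviations, no agonist response on first addition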;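 also: peak minus trough fluorescence over baseline after final BAM8-22 challenge near maximal dose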
# RGS4 inh – human RGS4 inhibition | P49798 | HEK293 M3R/RGS4 inducible, Fluo-4 calcium flux; stronger effect = higher value; triggered by carbachol at its EC20 | B-score at 10 µM | actives 0.45% (n = 310,000);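 active = B-score, a plate-corrected calcium signal, over three deviations above library mean, with baseline fluorescence within five deviations of library mean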;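 also: RGS4 expression induced by doxycycline in cells with stable M3 receptor; B-score is computed from the integrated fluorescence ratio over baseline after carbachol; higher B-score means a larger calcium signal and so more RGS4 inhibition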
# Target sequence (P49798 whole entry, looked up): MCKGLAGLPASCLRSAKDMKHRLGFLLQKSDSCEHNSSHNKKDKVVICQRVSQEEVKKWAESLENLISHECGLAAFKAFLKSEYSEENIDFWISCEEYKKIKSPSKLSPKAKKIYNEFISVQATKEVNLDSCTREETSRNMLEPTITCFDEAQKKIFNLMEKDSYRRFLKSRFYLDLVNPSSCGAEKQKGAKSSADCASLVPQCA
# MrgX1 allo act – human MrgX1 positive allosteric modulation, primary screen; actives 0.63% (n = 310,000); MrgX1-HEK293, Fluo-4 calcium flux, FDSS; stronger effect = higher value; B-score at 10 µM;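 active = plate-corrected calcium response at least 3 library SD above typical, normal starting fluorescence, not activating the receptor alone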;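 also: compound read alongside a low EC10 to EC30 dose of BAM8-22 agonist; peak minus trough fluorescence over baseline measured at the second addition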
# RGS4 inh valid – validation of RGS4 inhibitors. shares compounds with RGS4 inh. calcium response, % at 10 µM. HEK293 M3R/RGS4, carbachol calcium Fluo-4 fluorescence; carbachol added at its EC20; 0 = buffer wells, 100 = carbachol control. actives 65% (n = 1,700);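 active = duplicate-averaged calcium response above the buffer-only control mean plus 5 SD of those controls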;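 also: integrated fluorescence ratio F max minus min over baseline F0; higher response in RGS4-induced cells means RGS4 inhibition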
# M3R Ca ctr – non-induced cell nonspecific activity of RGS4 inhibitors; HEK293 M3R non-induced, carbachol calcium Fluo-4; submaximal (EC20) carbachol stimulus; buffer wells 0%, carbachol control wells 100%; shares compounds with RGS4 inh; activity (percent), % at 10 µM; actives 20% (n = 1,900); AID 493000; call rule not given here;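 also: RGS4 induction absent so cells express M3R without RGS4; higher means more calcium signal and flags a non-specific hit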
# RGS4 inh ctr2 – second RGS4 inhibitor counter-screen in uninduced cells lacking carbachol; shares compounds with RGS4 inh; HEK293 M3R/RGS4 non-induced, Fluo-4 calcium, no carbachol; normalised: buffer wells 0%, carbachol wells 100%; calcium response (agonist-mode artifact), % at 10 µM; actives 22% (n = 1,900); AID 493001;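 active = duplicate-averaged calcium rise in uninduced cells above buffer wells' mean plus 5 SD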
# MrgX1 ag confirm – human MrgX1 agonism, re-confirmation screen | shares compounds with MrgX1 agonist | MrgX1-HEK293, Fluo-4 calcium fluorescence, FDSS | activation, % at 10 µM | actives 78% (n = 600);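 active = calcium signal rise, corrected for plate position, at least 3 library SD high, with starting brightness within 5 such deviations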
# HEK293 Ca flux – activity in parental HEK293 cells lacking MrgX1; AID 624111; fluorescence ratio F(max-min)/F0 at 10 µM; Fluo-4 calcium fluorescence, FDSS; shares compounds with MrgX1 antagonist; actives 2% (n = 4,000);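 active = duplicate-averaged calcium fluorescence ratio at least three times the standard deviation of buffer wells, a nonspecific response in parental cells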
# HEK293 Ca counter – counter-screen for MrgX1 allosteric activators: effect in parental HEK293 cells. fluorescence ratio F(max-min)/F0 at 10 µM. actives 0.4% (n = 4,000). parental HEK293 calcium flux, Fluo-4 fluorescence ratio; stronger effect = higher value. shares compounds with MrgX1 antagonist;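 active = calcium fluorescence ratio, averaged over duplicates, at least 3 SD of the buffer-well ratio, meaning a nonspecific response in receptor-free cells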;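 also: untransfected parental HEK293 lacking MrgX1 used as counterscreen for MrgX1 allosteric activators; fluorescence change taken during the second addition on a kinetic imager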
# HEK293 Ca cntr2 – counter-screen for MrgX1 activators: effect in parental HEK293 cells; fluorescence ratio F(max-min)/F0 at 10 µM; actives 8.7% (n = 4,000); shares compounds with MrgX1 antagonist; Fluo-4 calcium fluorescence (FDSS); stronger effect = higher value;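 active = calcium fluorescence ratio at least three times the spread of buffer wells, meaning a non-specific response in parental cells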
# An asterisk follows results filed as active; i = inactive; . = no result shown. An excerpt weighted towards active compounds, which were near 3.5% of everything screened.
SMILES,MrgX1 agonist,RGS4 pot,MrgX1 antagonist,RGS4 inh,MrgX1 allo act,RGS4 inh valid,M3R Ca ctr,RGS4 inh ctr2,others
O=C(N/N=C/c1c(O)n(Cc2ccc(F)cc2)c(=O)[nH]c1=O)c1ccccc1O,i,i,i,i,i,i,i,i,
COc1ccc(CN2C(=O)NC(=O)/C(=C/c3ccc([N+](=O)[O-])s3)C2=O)cc1,i,i,i,8.89*,i,29.0%*,i,i,
COc1cc(O)cc2c1C(=O)OC(C)CCCC(=O)CCC/C=C\2 (centres undefined),i,i,i,i,i,.,i,i,
Cc1ccc(/C=C2\C(=O)NC(=S)N(c3ccc(F)cc3)C2=O)s1,i,i,i,14.7*,i,29.0%*,i,i,
COc1ccc(CN2C(=O)NC(=O)/C(=C\c3ccco3)C2=O)cc1,i,i,i,i,i,.,.,.,
O=C(N/N=C/c1c(O)n(Cc2ccccc2)c(=O)[nH]c1=O)c1ccccc1O,i,i,i,6.9*,i,11.5%*,i,i,
CNP(=O)(Oc1ccccc1)OC12CC3CC(CC(C3)C1)C2 (centres undefined),i,i,i,i,i,.,.,.,
COc1ccc(OCC#CCN2CCC(C)CC2)cc1,i,i,i,i,i,.,.,.,
O=[N+]([O-])/C=C1\NCCN1Cc1ccc(Cl)nc1,i,i,i,i,i,.,.,.,
CCN1C[C@]2(COC)CC[C@H](O)[C@@]34C5C[C@@H]6[C@@H](OC)C[C@@](O)(C5[C@H]6O)[C@](O)([C@@H](OC)C23)[C@@H]14 (some centres undefined),i,i,i,i,i,.,.,.,
CCOP(=O)(OCC)c1cc(C)c(O)c(C(C)(C)C)c1,i,i,i,i,i,.,.,.,
Cc1ccc(-c2cc(-c3ccc(C)cc3)[n+](-c3ccccc3)c(-c3ccc(C)cc3)c2)cc1,77.4*,-10.7*,i,i,i,.,.,.,MrgX1 ag confirm=350.6%*;HEK293 Ca flux=i;HEK293 Ca counter=i;HEK293 Ca cntr2=81.8*
Cc1cccc(-n2c(O)c(/C=C3/C(c4ccccc4)=Nc4ccccc43)c(=O)[nH]c2=O)c1,47.1*,i,i,i,i,.,i,29.0%*,
Cc1ccc(Sc2ccc(C=C3C(=O)N(C)C(=O)N(C)C3=O)o2)cc1,i,i,i,i,i,i,i,79.5%*,
O=C(N/N=C/c1c(O)n(CCc2ccccc2)c(=O)[nH]c1=O)c1ccccc1O,i,i,i,i,i,i,i,9.0%*,
Nc1c(C(=O)NCc2ccco2)c2nc3ccccc3nc2n1Cc1ccccc1,i,i,i,i,i,.,.,.,
C=Cn1c(P(=S)(N2CCOCC2)N2CCOCC2)cc2c1CCCC2,66.1*,i,i,i,i,.,.,.,MrgX1 ag confirm=i;HEK293 Ca flux=i;HEK293 Ca counter=i;HEK293 Ca cntr2=i
COc1cc(C(c2c(C)[nH]n(-c3ccccc3)c2=O)c2c(C)[nH]n(-c3ccccc3)c2=O)cc(OC)c1OC,i,i,i,6.03*,i,14.5%*,i,i,
CCCCc1nc(N2CCNCC2)c(C#N)c2c1CSC(C)(C)C2,i,i,i,i,i,.,.,.,
COc1cc2c(cc1OC)C(C(=O)N(C)C1CCCCC1)C1CCCCN1C2=O (centres undefined),i,i,i,i,i,.,.,.,
O=C1NC(=S)N(c2ccccc2F)C(=O)/C1=C\c1cccs1,i,i,i,9.49*,i,33.5%*,i,i,
CN1CCc2cc(O)cc3c2[C@H]1Cc1ccc(O)c(O)c1-3,i,i,i,7.31*,i,30.5%*,i,i,
O=C1NC(=S)NC(=O)C1=Cc1ccc2c(c1)CCN2CCCCl,i,i,i,10.4*,i,42.5%*,i,i,
CN1CCN(c2nc3c(c(=O)[nH]2)CCC3)CC1,i,i,i,i,i,.,.,.,
Cc1cc(N2CCCCC2)ccc1C=C1C(=O)N(C)C(=S)N(C)C1=O,i,i,i,i,i,.,.,.,
SMILES,MrgX1 agonist,RGS4 pot,MrgX1 antagonist,RGS4 inh,MrgX1 allo act,RGS4 inh valid,M3R Ca ctr,RGS4 inh ctr2,others
O=C(COc1ccc(Cl)cc1)N(c1ccccc1Cl)C1CN2CCC1CC2 (centres undefined),i,i,i,i,i,.,.,.,
CCCN1C2CCCC1CC(NC(C)=O)C2 (centres undefined),49.9*,i,i,i,i,.,.,.,MrgX1 ag confirm=i;HEK293 Ca flux=i;HEK293 Ca counter=i;HEK293 Ca cntr2=i
O=C(O)C(Cc1cnc[nH]1)NS(=O)(=O)c1ccc(Br)cc1 (centres undefined),i,i,i,i,i,.,.,.,
CCCN1CCc2cc(O)cc3c2[C@H]1Cc1ccc(O)c(O)c1-3,30.9*,i,i,10.5*,i,65.0%*,i,i,MrgX1 ag confirm=i;HEK293 Ca flux=i;HEK293 Ca counter=i;HEK293 Ca cntr2=i
O=C(NCCN1CCCCC1)c1ccc(Cl)nc1Cl,i,i,i,i,i,.,.,.,
CCNC(=O)C1OC(n2cnc3c(N)ncnc32)C(O)C1O (centres undefined),30*,i,i,15.2*,i,48.5%*,71.5%*,i,
COc1cc(/C=C/[N+](=O)[O-])ccc1O,i,i,i,26.2*,i,60.5%*,74.5%*,i,
CCCCn1nc(C)c(C(=O)O)c1Cl,i,i,i,i,i,.,.,.,
